“And” between values parts separate entries of the source, which are not always exact repeats. Equal entries are not always repeated.
System: U2OS
Assay: Multiplex assay against U2OS
Assay type: toxicity, cell-based
Conditions: human
How it was run: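 Compound was added to live cells that had been stained at seeding with Hoechst33342, BioTracker Green Microtubule Cytoskeleton Dye, MitoTracker Red and Annexin V Alexa Fluor 680, and imaging followed on a CQ1 microscope at 37°C and 5% CO2. CellPathfinder machine-learning gating divided cells into Hoechst high-intensity objects or normal cells, normal cells into healthy, pyknosed or fragmented nuclei, and pyknosed cells into mitotic or apoptotic. Tubulin, mitochondrial-mass and membrane-permeability phenotypes are per cents of healthy-nucleus cells.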

[1] = 12 h, 1 µM, compound concentration 1 uM, replicate 1
[2] = 12 h, 1 µM, compound concentration 1 uM, replicate 2
[3] = 12 h, 10 µM, compound concentration 10 uM, replicate 1
[4] = 12 h, 10 µM, compound concentration 10 uM, replicate 2
[5] = 24 h, 1 µM, compound concentration 1 uM, replicate 1
[6] = 24 h, 1 µM, compound concentration 1 uM, replicate 2
[7] = 24 h, 10 µM, compound concentration 10 uM, replicate 1
[8] = 24 h, 10 µM, compound concentration 10 uM, replicate 2
[9] = 48 h, 10 µM, compound concentration 10 uM, replicate 1
[10] = 48 h, 10 µM, compound concentration 10 uM, replicate 2
[11] = 48 h, 1 µM, compound concentration 1 uM, replicate 1
[12] = 48 h, 1 µM, compound concentration 1 uM, replicate 2

## NC(=O)Nc1cc(-c2cccc(F)c2)sc1C(=O)N[C@H]1CCCNC1 [AZD-7762]
[1]
  Population Apoptotic (%): 25%
  Population Fragmented Nuclei (%): 7%
  Population Hoechst High Intensity Objects (%): 3%
  Population Membrane Permeable-Phenotype (%): 9%
  Population Mitochondria Different-Phenotype (%): 17%
  Population Mitotic Cells (%): 75%
  Population Normal (%): 96%
  Population Pyknosed Nuclei (%): 10%
  Total Cell Count: 157
[2]
  Population Apoptotic (%): 0%
  Population Fragmented Nuclei (%): 8%
  Population Healthy Nuclei (%): 81%
  Population Hoechst High Intensity Objects (%): 15%
  Population Membrane Permeable-Phenotype (%): 13%
  Population Mitochondria Different-Phenotype (%): 10%
  Population Mitotic Cells (%): 100%
  Population Normal (%): 84%
  Population Pyknosed Nuclei (%): 9%
  Population Tubulin-Different-Phenotype (%): 26%
  Total Cell Count: 110
[3]
  Population Apoptotic (%): 25% and 43%
  Population Fragmented Nuclei (%): 28%
  Population Healthy Nuclei (%): 28% and 20%
  Population Hoechst High Intensity Objects (%): 3% and 12%
  Population Membrane Permeable-Phenotype (%): 19% and 8%
  Population Mitochondria Different-Phenotype (%): 15% and 20%
  Population Mitotic Cells (%): 74% and 56%
  Population Normal (%): 96% and 87%
  Population Pyknosed Nuclei (%): 49% and 50%
  Population Tubulin-Different-Phenotype (%): 17% and 11%
  Total Cell Count: 189 and 194
[4]
  Population Apoptotic (%): 46% and 22%
  Population Fragmented Nuclei (%): 22% and 25%
  Population Healthy Nuclei (%): 25% and 32%
  Population Hoechst High Intensity Objects (%): 5% and 11%
  Population Membrane Permeable-Phenotype (%): 21% and 20%
  Population Mitotic Cells (%): 53% and 77%
  Population Normal (%): 94% and 88%
  Population Pyknosed Nuclei (%): 52% and 41%
  Total Cell Count: 79 and 84
[5]
  Population Apoptotic (%): 40%
  Population Fragmented Nuclei (%): 15%
  Population Healthy Nuclei (%): 52%
  Population Hoechst High Intensity Objects (%): 6%
  Population Membrane Permeable-Phenotype (%): 16%
  Population Mitochondria Different-Phenotype (%): 21%
  Population Mitotic Cells (%): 60%
  Population Normal (%): 93%
  Population Pyknosed Nuclei (%): 32%
  Population Tubulin-Different-Phenotype (%): 35%
  Total Cell Count: 150
[6]
  Population Apoptotic (%): 37%
  Population Fragmented Nuclei (%): 7%
  Population Healthy Nuclei (%): 51%
  Population Hoechst High Intensity Objects (%): 18%
  Population Membrane Permeable-Phenotype (%): 7%
  Population Mitotic Cells (%): 62%
  Population Normal (%): 81%
  Population Pyknosed Nuclei (%): 40%
  Population Tubulin-Different-Phenotype (%): 34%
  Total Cell Count: 97
[7]
  Population Apoptotic (%): 81% and 85%
  Population Healthy Nuclei (%): 7%
  Population Hoechst High Intensity Objects (%): 9% and 10%
  Population Mitochondria Different-Phenotype (%): 46% and 78%
  Population Mitotic Cells (%): 18% and 14%
  Population Normal (%): 90% and 89%
  Population Pyknosed Nuclei (%): 47% and 70%
  Total Cell Count: 185 and 189
[8]
  Population Apoptotic (%): 92% and 70%
  Population Fragmented Nuclei (%): 16% and 21%
  Population Healthy Nuclei (%): 16% and 18%
  Population Hoechst High Intensity Objects (%): 20% and 11%
  Population Membrane Permeable-Phenotype (%): 100% and 64%
  Population Mitochondria Different-Phenotype (%): 80% and 57%
  Population Normal (%): 80% and 88%
  Population Pyknosed Nuclei (%): 66% and 59%
  Population Tubulin-Different-Phenotype (%): 90% and 64%
  Total Cell Count: 75 and 84
[9]
  Population Apoptotic (%): 95%
  Population Fragmented Nuclei (%): 38%
  Population Healthy Nuclei (%): 1%
  Population Hoechst High Intensity Objects (%): 15%
  Population Membrane Permeable-Phenotype (%): 0%
  Population Mitochondria Different-Phenotype (%): 33%
  Population Mitotic Cells (%): 4%
  Population Normal (%): 84%
  Population Pyknosed Nuclei (%): 59%
  Population Tubulin-Different-Phenotype (%): 33%
  Total Cell Count: 188
[10]
  Population Apoptotic (%): 100%
  Population Fragmented Nuclei (%): 16%
  Population Healthy Nuclei (%): 44%
  Population Hoechst High Intensity Objects (%): 21%
  Population Membrane Permeable-Phenotype (%): 100%
  Population Mitochondria Different-Phenotype (%): 92%
  Population Mitotic Cells (%): 0%
  Population Normal (%): 78%
  Population Pyknosed Nuclei (%): 38%
  Population Tubulin-Different-Phenotype (%): 96%
  Total Cell Count: 75

## CN1CCCC(n2nc(Cc3ccc(Cl)cc3)c3ccccc3c2=O)CC1.Cl (configuration not stated) [AZELASTINE HYDROCHLORIDE]
[1]
  Population Apoptotic (%): 42%
  Population Fragmented Nuclei (%): 12%
  Population Healthy Nuclei (%): 71%
  Population Hoechst High Intensity Objects (%): 8%
  Population Membrane Permeable-Phenotype (%): 11%
  Population Mitochondria Different-Phenotype (%): 64%
  Population Mitotic Cells (%): 57%
  Population Normal (%): 91%
  Population Pyknosed Nuclei (%): 16%
  Population Tubulin-Different-Phenotype (%): 70%
  Total Cell Count: 95
[2]
  Population Apoptotic (%): 25%
  Population Fragmented Nuclei (%): 6%
  Population Healthy Nuclei (%): 84%
  Population Hoechst High Intensity Objects (%): 11%
  Population Membrane Permeable-Phenotype (%): 7%
  Population Mitochondria Different-Phenotype (%): 57%
  Population Mitotic Cells (%): 75%
  Population Normal (%): 88%
  Population Pyknosed Nuclei (%): 8%
  Population Tubulin-Different-Phenotype (%): 68%
  Total Cell Count: 51
[3]
  Population Apoptotic (%): 63%
  Population Fragmented Nuclei (%): 18%
  Population Healthy Nuclei (%): 52%
  Population Hoechst High Intensity Objects (%): 12%
  Population Membrane Permeable-Phenotype (%): 77%
  Population Mitochondria Different-Phenotype (%): 97%
  Population Mitotic Cells (%): 36%
  Population Normal (%): 87%
  Population Pyknosed Nuclei (%): 28%
  Population Tubulin-Different-Phenotype (%): 97%
  Total Cell Count: 87
[4]
  Population Apoptotic (%): 57%
  Population Fragmented Nuclei (%): 14%
  Population Healthy Nuclei (%): 70%
  Population Hoechst High Intensity Objects (%): 4%
  Population Membrane Permeable-Phenotype (%): 84%
  Population Mitochondria Different-Phenotype (%): 98%
  Population Mitotic Cells (%): 42%
  Population Normal (%): 95%
  Population Pyknosed Nuclei (%): 15%
  Population Tubulin-Different-Phenotype (%): 100%
  Total Cell Count: 96
[5]
  Population Apoptotic (%): 33%
  Population Fragmented Nuclei (%): 16%
  Population Healthy Nuclei (%): 65%
  Population Hoechst High Intensity Objects (%): 5%
  Population Membrane Permeable-Phenotype (%): 5%
  Population Mitochondria Different-Phenotype (%): 70%
  Population Mitotic Cells (%): 66%
  Population Normal (%): 94%
  Population Pyknosed Nuclei (%): 17%
  Population Tubulin-Different-Phenotype (%): 68%
  Total Cell Count: 108
[6]
  Population Apoptotic (%): 50%
  Population Fragmented Nuclei (%): 7%
  Population Healthy Nuclei (%): 76%
  Population Hoechst High Intensity Objects (%): 8%
  Population Membrane Permeable-Phenotype (%): 10%
  Population Mitochondria Different-Phenotype (%): 57%
  Population Mitotic Cells (%): 50%
  Population Normal (%): 91%
  Population Pyknosed Nuclei (%): 15%
  Population Tubulin-Different-Phenotype (%): 50%
  Total Cell Count: 57
[7]
  Population Apoptotic (%): 90%
  Population Fragmented Nuclei (%): 29%
  Population Healthy Nuclei (%): 46%
  Population Hoechst High Intensity Objects (%): 10%
  Population Membrane Permeable-Phenotype (%): 95%
  Population Mitochondria Different-Phenotype (%): 97%
  Population Mitotic Cells (%): 9%
  Population Normal (%): 89%
  Population Pyknosed Nuclei (%): 24%
  Population Tubulin-Different-Phenotype (%): 100%
  Total Cell Count: 99
[8]
  Population Apoptotic (%): 95%
  Population Fragmented Nuclei (%): 16%
  Population Healthy Nuclei (%): 58%
  Population Hoechst High Intensity Objects (%): 4%
  Population Membrane Permeable-Phenotype (%): 98%
  Population Mitochondria Different-Phenotype (%): 100%
  Population Mitotic Cells (%): 4%
  Population Normal (%): 95%
  Population Pyknosed Nuclei (%): 25%
  Total Cell Count: 96
[11]
  Population Apoptotic (%): 54%
  Population Fragmented Nuclei (%): 15%
  Population Healthy Nuclei (%): 67%
  Population Hoechst High Intensity Objects (%): 6%
  Population Membrane Permeable-Phenotype (%): 5%
  Population Mitochondria Different-Phenotype (%): 37%
  Population Mitotic Cells (%): 45%
  Population Normal (%): 93%
  Population Pyknosed Nuclei (%): 16%
  Population Tubulin-Different-Phenotype (%): 53%
  Total Cell Count: 143
[12]
  Population Apoptotic (%): 50%
  Population Fragmented Nuclei (%): 11%
  Population Healthy Nuclei (%): 74%
  Population Hoechst High Intensity Objects (%): 7%
  Population Membrane Permeable-Phenotype (%): 16%
  Population Mitochondria Different-Phenotype (%): 41%
  Population Mitotic Cells (%): 50%
  Population Normal (%): 92%
  Population Pyknosed Nuclei (%): 14%
  Population Tubulin-Different-Phenotype (%): 47%
  Total Cell Count: 77
[9]
  Population Apoptotic (%): 87%
  Population Fragmented Nuclei (%): 23%
  Population Healthy Nuclei (%): 39%
  Population Hoechst High Intensity Objects (%): 11%
  Population Membrane Permeable-Phenotype (%): 93%
  Population Mitochondria Different-Phenotype (%): 100%
  Population Mitotic Cells (%): 12%
  Population Normal (%): 88%
  Population Pyknosed Nuclei (%): 36%
  Total Cell Count: 95
[10]
  Population Apoptotic (%): 93%
  Population Fragmented Nuclei (%): 22%
  Population Healthy Nuclei (%): 48%
  Population Hoechst High Intensity Objects (%): 5%
  Population Membrane Permeable-Phenotype (%): 98%
  Population Mitochondria Different-Phenotype (%): 98%
  Population Mitotic Cells (%): 6%
  Population Normal (%): 94%
  Population Pyknosed Nuclei (%): 29%
  Population Tubulin-Different-Phenotype (%): 100%
  Total Cell Count: 119

## Cn1c(-c2csc(C3CCN(CC4=NC5N=CC=CC5N4)CC3)n2)nc2ccccc21 (configuration not stated) [BAY-070]
[3]
  Population Fragmented Nuclei (%): 2% and 3%
  Population Healthy Nuclei (%): 90%
  Population Hoechst High Intensity Objects (%): 5% and 3%
  Population Membrane Permeable-Phenotype (%): 6%
  Population Mitochondria Different-Phenotype (%): 10%
  Population Mitotic Cells (%): 91% and 70%
  Population Normal (%): 94% and 96%
  Population Pyknosed Nuclei (%): 6% and 11%
  Population Tubulin-Different-Phenotype (%): 22% and 8%
  Total Cell Count: 183 and 214
[4]
  Population Fragmented Nuclei (%): 13% and 7%
  Population Healthy Nuclei (%): 84% and 89%
  Population Hoechst High Intensity Objects (%): 12% and 13%
  Population Membrane Permeable-Phenotype (%): 19% and 8%
  Population Mitochondria Different-Phenotype (%): 21% and 25%
  Population Mitotic Cells (%): 100% and 66%
  Population Normal (%): 87% and 86%
  Population Pyknosed Nuclei (%): 2%
  Population Tubulin-Different-Phenotype (%): 19% and 34%
  Total Cell Count: 96 and 145
[7]
  Population Apoptotic (%): 50% and 40%
  Population Fragmented Nuclei (%): 5% and 3%
  Population Healthy Nuclei (%): 88% and 92%
  Population Hoechst High Intensity Objects (%): 3% and 2%
  Population Membrane Permeable-Phenotype (%): 10%
  Population Mitochondria Different-Phenotype (%): 17% and 14%
  Population Mitotic Cells (%): 50% and 60%
  Population Normal (%): 96% and 97%
  Population Pyknosed Nuclei (%): 6% and 3%
  Population Tubulin-Different-Phenotype (%): 15% and 30%
  Total Cell Count: 265 and 259
[8]
  Population Apoptotic (%): 20% and 33%
  Population Fragmented Nuclei (%): 7% and 6%
  Population Healthy Nuclei (%): 87% and 84%
  Population Hoechst High Intensity Objects (%): 12%
  Population Mitochondria Different-Phenotype (%): 25% and 27%
  Population Mitotic Cells (%): 80% and 66%
  Population Normal (%): 87%
  Population Pyknosed Nuclei (%): 5% and 8%
  Population Tubulin-Different-Phenotype (%): 19% and 39%
  Total Cell Count: 108 and 180
